# Compound activity: PubChem, SRMLSC
# Shown is part of a subset that was picked to be rich in hits.
# PostGolgi ctrl – yeast control strain growth, post-Golgi counter-screen | efflux-deficient yeast background strain, growth absorbance A615, 16 h | inhibition, % at 10 µM | actives 5% (n = 98,000)
# PostGolgi yeast – growth inhibition of a yeast mutant, post-Golgi transport screen | post-Golgi transport phenotypic cell assay | actives 0.9% (n = 98,000) | inhibition, % at 10 µM;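 note: yeast cells grown in 1536-well plates; yeast grown about 18 h at 30C before absorbance read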
# Yeast lifespan up – yeast lifespan extension; S. cerevisiae growth with nicotinamide, OD615; deaD strain in restrictive glucose medium; actives 0.68% (n = 130,000); inhibition of the nicotinamide effect, % at 10 µM;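 active = inhibition above a set limit, placed 3 SD over the median of all compounds, cut at about 26% in these data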;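 note: 0% = nicotinamide-treated wells and 100% = cells grown without nicotinamide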
#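 Measured by: optical density (absorbance) at 615 nm; System: modified budding yeast, DeaD strain; Medium: restrictive CSMM-D dextrose medium; Timing: 4 h preincubation then 48 h treatment at 30 °C.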
# Yeast growth inh – chemicals that inhibit yeast BB579 growth in restrictive medium (lifespan-shortening candidates); S. cerevisiae BB579 growth, OD615, 48 h; inhibition, % at 10 µM; actives 0.51% (n = 140,000); AID 804;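 active = inhibition above a set limit, 3 SD over the mean compound inhibition, cut at about 44% in these data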
#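 Assay system: S. cerevisiae DeaD strain BB579 yeast. Medium: CSMM-D restrictive synthetic medium containing dextrose (glucose). Times: 4 h cell preincubation, 48 h compound exposure, 30 °C humidified. Signal: OD615 turbidity measurement. Benchmarks: positive control amphotericin B 10 µg/mL.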
# The depositor's hits bear a star; / = not tested or not shown. Cut-off read from the data, not from the text of the source, unless noted: active = inhibition above about 30%; inactive = the rest.
SMILES,PostGolgi ctrl,PostGolgi yeast,Yeast lifespan up,Yeast growth inh
CC1(C)CC(=O)C2=C(C1)Oc1ncn(CCO)c(=N)c1C2c1ccccc1 (configuration not stated),31*,1,2,-19
CCOCCCn1c(=S)[nH]c2ncccc2c1=O,33*,7,-14,-16
CCOC(=O)C1Cn2c(nc3c(c2=O)C(C)(C)Cc2ccccc2-3)S1 (configuration not stated),32*,22,-4,-21
CCC(=O)c1cc(F)c(N2CCN(S(=O)(=O)c3ccc(C)cc3)CC2)cc1C,35*,28,-4,-15
Cc1nc2ccccc2n2c(-c3ccccc3)c3c(=O)n(C)c(=O)n(C)c3c12,47*,17,-5,-26
O=[N+]([O-])c1ccccc1NCCNS(=O)(=O)c1ccc(Cl)cc1,/,/,3,-8
CN(C)C(CNC(=O)c1cccnc1Sc1ccccc1)c1ccco1 (configuration not stated),-1,10,-15,-41
COc1ccc(N2CCN(c3ncccn3)CC2)cc1,10,4,-7,-30
COc1ccccc1N1CCN(c2ncnc3c2oc2ccccc23)CC1,38*,6,-20,4
O=C(Nc1ccccc1)c1ccc(-c2ccc(Br)cc2)o1,/,/,/,-21
Cc1ccc(S(=O)(=O)CC(=O)Nc2nc(-c3ccccc3)cs2)cc1,63*,-13,0,-9
CCSCc1nnc(SCC(=O)Nc2cccc(SC)c2)n1C,-12,-6,-6,-21
COc1c(Cl)cc(Cl)cc1/C=C/C(=O)c1ccc(NC(=O)c2cccs2)cc1,/,/,0,-12
O=C(Nc1nnc(C2CC2)s1)c1cc(-c2ccccc2)nn1-c1ccccc1,25,39*,-8,-23
Cc1nc(-c2ccccc2)sc1C(=O)CSc1ccccc1,30*,-9,-19,8
CC(C)CC(NC(=O)C1CCCCC1)C(=O)N1CCN(c2ccccn2)CC1 (configuration not stated),11,2,-12,-33
COc1cc(NS(=O)(=O)c2ccc(C)cc2)c2ncccc2c1,36*,-1,3,-11
N#Cc1c(-c2ccc(Cl)cc2Cl)nc2n(c1=O)CCS2,32*,-5,23,-49
O=C(COc1ccc(Cl)cc1Cl)NNC(=S)Nc1ccc(F)cc1,38*,4,-3,-19
COc1ccccc1NC(=O)CN1CCN(CC(=O)Nc2ccc(Cl)c(C(F)(F)F)c2)CC1,82*,-2,-13,-70
CC(OC(=O)CCc1nc2ccccc2c(=O)[nH]1)C(=O)c1ccc(C(C)(C)C)cc1 (configuration not stated),/,/,3,-17
CCN1CCc2c(C#N)c(N3CCOCC3)nc(NCc3ccccc3)c2C1,36*,5,-27,-32
O=C1CCCCCN1CSc1nc2ccccc2s1,46*,-6,-7,-46
CC(=O)Oc1c(C)c(=O)n(C)c2ccccc12,/,/,-1,-15
CC12CC(NC(=O)N1c1cccc(C(=O)N3CCN(c4ccccn4)CC3)c1)c1ccccc1O2 (configuration not stated),1,-1,-11,-24
SMILES,PostGolgi ctrl,PostGolgi yeast,Yeast lifespan up,Yeast growth inh
CC(=O)Nc1nnc(SCC(=O)NCCOc2ccccc2)s1,51*,5,-4,-30
Cc1cccc2sc(NC(=O)C3c4ccccc4Oc4ccccc43)nc12,58*,53*,-5,-28
FC(F)(F)c1nnc2c(Sc3ccccc3)nc3ccc(Cl)cc3n12,15,-3,-6,-25
O=C(NN=C1CCCCCC1)C(=O)Nc1cccc(Br)c1,/,/,-7,-7
CC(C)(C)Nc1nc(NC(C)(C)C)nc(-n2ccnc2)n1,33*,0,-12,-49
C=CCn1c(C)cc(C(=O)CSc2nnc(NCc3ccccc3)s2)c1C,96*,62*,-9,64*
COc1ccc(Cl)cc1S(=O)(=O)N1CCCC1,4,-4,1,-25
COc1cccc(CC(NC(C)=O)C(=O)NC2CCN(c3c(Cc4ccccc4)c(C)nc4ncnn34)CC2)c1 (configuration not stated),/,/,-3,-21
CCOc1ccc(C(=O)Nc2cc(C)c3c(=O)oc4ccccc4c3n2)cc1,-2,-8,-12,7
CC(C)CCN1CC(O)=C(c2nc3ccccc3[nH]2)C1=N,24,29,-15,6
COc1ccc(S(=O)(=O)Nc2cc3c(C(C)=O)c(C)oc3c3ccccc23)cc1,65*,4,-1,-64
O=S(=O)(c1ccc2c(c1)OCCO2)N1CCN(Cc2ccc3c(c2)OCO3)CC1,31*,0,-13,-53
CCN=c1scc(-c2cccs2)n1/N=C/c1cc(OC)ccc1O,/,/,-2,-43
CC1CCc2c(C(=O)N3CCN(S(=O)(=O)c4cccs4)CC3)csc2C1 (configuration not stated),24,-11,10,-41
CC(C)C(c1nnnn1C1CCCCC1)N1CCN(c2ncccn2)CC1 (configuration not stated),83*,51*,-3,-9
CCOc1ccccc1N(CC(=O)N1CCOCC1)S(=O)(=O)c1ccc(SC)cc1,13,23,6,-32
COc1cc(C(=O)OCC(=O)NC2CCS(=O)(=O)C2)ccc1OCc1c(C)noc1C (configuration not stated),/,/,-4,-17
Cc1ccc(N=c2sc(C)c(C)n2C)cc1,/,/,8,-12
COc1ccc(NC(=S)N2CCN(CCN=CC3=C(O)CC(c4ccccc4)CC3=O)CC2)cc1 (configuration not stated),/,/,50*,-35
CCc1c(C(=O)NCc2ccc3c(c2)OCO3)[nH]c(C)c1C(C)=O,9,3,-9,-18
CCOCCCNS(=O)(=O)c1ccc(-n2cnnn2)c(OC)c1,4,-6,-8,-6
CCCS(=O)(=O)N1CCCC(C(=O)NCCCN(C)Cc2ccccc2)C1 (configuration not stated),39*,5,-16,-32
Fc1ccc(N2CCN(c3ccc4c(C(F)(F)F)cc(C(F)(F)F)nc4n3)CC2)cc1,75*,14,-14,-38
COc1cc(/C=C(\C#N)c2nc3c(s2)CCCC3)ccc1O,56*,5,-9,-6
CCc1nnc(NC(=O)C2CCCN2S(=O)(=O)c2ccc(F)cc2)s1 (configuration not stated),-8,0,-2,-47
SMILES,PostGolgi ctrl,PostGolgi yeast,Yeast lifespan up,Yeast growth inh
CCOC(=O)c1nnc(-c2ccccc2)nc1NCc1ccccc1,35*,15,-1,-45
O=C(NCc1ccccn1)NC12CC3CC(CC(C3)C1)C2,9,-1,32*,-49
O=C(NCCOC(=O)c1ccncc1)c1ccccc1,-1,-6,-10,-47
c1ccc(-c2nnc(SCc3nc4ccccc4[nH]3)n2Cc2ccco2)cc1,4,-5,-10,-31
COc1ccc(C(=O)/C=C(\C)Nc2ccc(NC(C)=O)cc2)cc1,-3,-2,-23,-21
COc1cccc(NC(=O)CSc2nnc(-c3cccc(OC(C)C)c3)n2N)c1,4,3,-6,-40
O=C(Nc1cccnc1)C(Cc1ccccc1)n1cccc1 (configuration not stated),20,-1,0,24
